ChEMBL document CHEMBL1649560, “Beta-lactamase-mediated beta-lactam resistance in Campylobacter species: prevalence of Cj0299 (bla OXA-61) and evidence for a novel beta-Lactamase in C. jejuni” (2009)
≈ marks a conversion by molar mass, not a printed value.

tested on: Campylobacter jejuni; assay: Antibacterial activity against bla gene-negative and nitrocefin reaction-positive beta-lactamase harboring Campylobacter jejuni isolate P854 by NCCLS agar doubling dilution method; format: functional
Method in brief: (§1)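 MICs of β-lactams by agar doubling dilution following the NCCLS (CLSI) Campylobacter Working Group procedure, with C. jejuni NCTC 11168 and C. coli NCTC 11366 as controls. Isolates were from UK poultry flocks. β-Lactamase status was set by Cj0299 PCR (281-bp amplimer) and by a nitrocefin colour change of sonicated lysate within 5 min, or within 30 min on repeat.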

Row | Compound | MIC [µg/mL]
1 | CCN1CCN(C(=O)N[C@@H](C(=O)N[C@@H]2C(=O)N3[C@@H]2SC(C)(C)[C@@H]3C(=O)O)c2ccccc2)C(=O)C1=O [PIPERACILLIN] | > 256

tested on: Campylobacter coli; assay: Antibacterial activity against bla gene-positive and nitrocefin reaction-positive beta-lactamase harboring Campylobacter coli isolate P321 by NCCLS agar doubling dilution method; format: functional; method in brief: as §1

Row | Compound | MIC [µg/mL]
2 | CCN1CCN(C(=O)N[C@@H](C(=O)N[C@@H]2C(=O)N3[C@@H]2SC(C)(C)[C@@H]3C(=O)O)c2ccccc2)C(=O)C1=O [PIPERACILLIN] | > 256

tested on: Campylobacter jejuni; assay: Antibacterial activity against Campylobacter jejuni isolate P1093 harboring blaOXA-61::cat gene by NCCLS agar doubling dilution method; format: functional
Method in brief: (§2)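 Agar doubling dilution MICs (NCCLS/CLSI Campylobacter Working Group method) against Cj0299-inactivated mutants. Mutants were made by transforming the C. jejuni isolate with pCI and selecting on Mueller-Hinton agar with 10 μg/ml chloramphenicol for 3–5 days. Chromosomal insertion was confirmed by PCR with Cj0299 and cat primers.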

Row | Compound | MIC [µg/mL]
3 | CCN1CCN(C(=O)N[C@@H](C(=O)N[C@@H]2C(=O)N3[C@@H]2SC(C)(C)[C@@H]3C(=O)O)c2ccccc2)C(=O)C1=O [PIPERACILLIN] | 16 (≈ 30.9 µM)

tested on: Campylobacter jejuni; assay: Antibacterial activity against bla gene-positive and nitrocefin reaction-negative beta-lactamase harboring Campylobacter jejuni isolate P1698 by NCCLS agar doubling dilution method; format: functional; method in brief: as §1

Row | Compound | MIC [µg/mL]
4 | CCN1CCN(C(=O)N[C@@H](C(=O)N[C@@H]2C(=O)N3[C@@H]2SC(C)(C)[C@@H]3C(=O)O)c2ccccc2)C(=O)C1=O [PIPERACILLIN] | > 512

tested on: Campylobacter coli; assay: Antibacterial activity against bla-positive and beta-lactamase-weakly positive Campylobacter coli isolate P1627 by NCCLS agar doubling dilution method; format: functional
Method in brief: (§3)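 MICs by agar doubling dilution per the NCCLS (now CLSI) Campylobacter Working Group method. Isolates came from UK chicken flocks (feces, ceca or farm environment), 2000–2006. C. jejuni NCTC 11168 and C. coli NCTC 11366 served as control strains. The ampicillin resistance cutoff was 8 μg/ml; BSAC/CLSI Enterobacteriaceae guidelines were used for other agents.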

Row | Compound | MIC [µg/mL]
5 | CCN1CCN(C(=O)N[C@@H](C(=O)N[C@@H]2C(=O)N3[C@@H]2SC(C)(C)[C@@H]3C(=O)O)c2ccccc2)C(=O)C1=O [PIPERACILLIN] | 512 (≈ 989 µM)

tested on: Campylobacter jejuni; assay: Antibacterial activity against bla gene-negative and nitrocefin reaction-negative beta-lactamase harboring Campylobacter jejuni isolate P850 by NCCLS agar doubling dilution method; format: functional; method in brief: as §1

Row | Compound | MIC [µg/mL]
6 | CCN1CCN(C(=O)N[C@@H](C(=O)N[C@@H]2C(=O)N3[C@@H]2SC(C)(C)[C@@H]3C(=O)O)c2ccccc2)C(=O)C1=O [PIPERACILLIN] | > 256

tested on: Campylobacter jejuni; assay: Antibacterial activity against bla gene-positive and nitrocefin reaction-positive beta-lactamase harboring Campylobacter jejuni isolate P1618 by NCCLS agar doubling dilution method; format: functional; method in brief: as §1

Row | Compound | MIC [µg/mL]
7 | CCN1CCN(C(=O)N[C@@H](C(=O)N[C@@H]2C(=O)N3[C@@H]2SC(C)(C)[C@@H]3C(=O)O)c2ccccc2)C(=O)C1=O [PIPERACILLIN] | > 512

tested on: Campylobacter jejuni; assay: Antibacterial activity against bla gene-positive and nitrocefin reaction-positive beta-lactamase harboring Campylobacter jejuni isolate P338 by NCCLS agar doubling dilution method; format: functional; method in brief: as §3

Row | Compound | MIC [µg/mL]
8 | CCN1CCN(C(=O)N[C@@H](C(=O)N[C@@H]2C(=O)N3[C@@H]2SC(C)(C)[C@@H]3C(=O)O)c2ccccc2)C(=O)C1=O [PIPERACILLIN] | > 256

tested on: Campylobacter jejuni; assay: Antibacterial activity against Campylobacter jejuni isolate P270 harboring blaOXA-61::cat gene by NCCLS agar doubling dilution method; format: functional

Row | Compound | MIC [µg/mL]
9 | CCN1CCN(C(=O)N[C@@H](C(=O)N[C@@H]2C(=O)N3[C@@H]2SC(C)(C)[C@@H]3C(=O)O)c2ccccc2)C(=O)C1=O [PIPERACILLIN] | 8 (≈ 15.5 µM)

tested on: Campylobacter jejuni; assay: Antibacterial activity against bla gene-positive and nitrocefin reaction-positive beta-lactamase harboring Campylobacter jejuni isolate P316 by NCCLS agar doubling dilution method; format: functional; method in brief: as §3

Row | Compound | MIC [µg/mL]
10 | CCN1CCN(C(=O)N[C@@H](C(=O)N[C@@H]2C(=O)N3[C@@H]2SC(C)(C)[C@@H]3C(=O)O)c2ccccc2)C(=O)C1=O [PIPERACILLIN] | > 256

tested on: Campylobacter coli; assay: Antibacterial activity against bla gene-positive and nitrocefin reaction-positive beta-lactamase harboring Campylobacter coli isolate P1826 by NCCLS agar doubling dilution method; format: functional; method in brief: as §1

Row | Compound | MIC [µg/mL]
11 | CCN1CCN(C(=O)N[C@@H](C(=O)N[C@@H]2C(=O)N3[C@@H]2SC(C)(C)[C@@H]3C(=O)O)c2ccccc2)C(=O)C1=O [PIPERACILLIN] | 512 (≈ 989 µM)

tested on: Campylobacter jejuni; assay: Antibacterial activity against bla gene-negative and nitrocefin reaction-negative beta-lactamase harboring Campylobacter jejuni isolate P835 by NCCLS agar doubling dilution method; format: functional; method in brief: as §1

Row | Compound | MIC [µg/mL]
12 | CCN1CCN(C(=O)N[C@@H](C(=O)N[C@@H]2C(=O)N3[C@@H]2SC(C)(C)[C@@H]3C(=O)O)c2ccccc2)C(=O)C1=O [PIPERACILLIN] | > 256

tested on: Campylobacter jejuni; assay: Antibacterial activity against bla gene-positive and nitrocefin reaction-positive beta-lactamase harboring Campylobacter jejuni isolate P790 by NCCLS agar doubling dilution method; format: functional; method in brief: as §3

Row | Compound | MIC [µg/mL]
13 | CCN1CCN(C(=O)N[C@@H](C(=O)N[C@@H]2C(=O)N3[C@@H]2SC(C)(C)[C@@H]3C(=O)O)c2ccccc2)C(=O)C1=O [PIPERACILLIN] | 128 (≈ 247 µM)

tested on: Campylobacter coli; assay: Antibacterial activity against Campylobacter coli by NCCLS agar doubling dilution method; format: functional
Method in brief: (§4)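 MICs by agar doubling dilution following the NCCLS (CLSI) Campylobacter Working Group procedure, applied to ampicillin- and amoxicillin-resistant isolates from UK chicken flocks (2000–2006). C. jejuni NCTC 11168 and C. coli NCTC 11366 served as control strains. Resistance was called at an ampicillin cutoff of 8 μg/ml. Other agents were judged against Enterobacteriaceae guidelines (BSAC, CLSI).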

Row | Compound | MIC [µg/mL] | MIC50 [µg/mL] | MIC90 [µg/mL]
14 | CCN1CCN(C(=O)N[C@@H](C(=O)N[C@@H]2C(=O)N3[C@@H]2SC(C)(C)[C@@H]3C(=O)O)c2ccccc2)C(=O)C1=O [PIPERACILLIN] | 512 (≈ 989 µM) | 512 (≈ 989 µM) | 512 (≈ 989 µM)

tested on: Campylobacter jejuni; assay: Antibacterial activity against bla gene-positive and nitrocefin reaction-positive beta-lactamase harboring Campylobacter jejuni isolate P1093 by NCCLS agar doubling dilution method; format: functional; method in brief: as §1

Row | Compound | MIC [µg/mL]
15 | CCN1CCN(C(=O)N[C@@H](C(=O)N[C@@H]2C(=O)N3[C@@H]2SC(C)(C)[C@@H]3C(=O)O)c2ccccc2)C(=O)C1=O [PIPERACILLIN] | 128 (≈ 247 µM)

tested on: Campylobacter jejuni; assay: Antibacterial activity against bla gene-positive and nitrocefin reaction-negative beta-lactamase harboring Campylobacter jejuni NCTC 11168 by NCCLS agar doubling dilution method; format: functional; method in brief: as §1

Row | Compound | MIC [µg/mL]
16 | CCN1CCN(C(=O)N[C@@H](C(=O)N[C@@H]2C(=O)N3[C@@H]2SC(C)(C)[C@@H]3C(=O)O)c2ccccc2)C(=O)C1=O [PIPERACILLIN] | 512 (≈ 989 µM)

tested on: Campylobacter jejuni; assay: Antibacterial activity against bla gene-positive and nitrocefin reaction-positive beta-lactamase harboring Campylobacter jejuni isolate P1650 by NCCLS agar doubling dilution method; format: functional; method in brief: as §1

Row | Compound | MIC [µg/mL]
17 | CCN1CCN(C(=O)N[C@@H](C(=O)N[C@@H]2C(=O)N3[C@@H]2SC(C)(C)[C@@H]3C(=O)O)c2ccccc2)C(=O)C1=O [PIPERACILLIN] | > 512

tested on: Campylobacter jejuni; assay: Antibacterial activity against Campylobacter jejuni by NCCLS agar doubling dilution method; format: functional; method in brief: as §4

Row | Compound | MIC50 [µg/mL] | MIC90 [µg/mL]
18 | CCN1CCN(C(=O)N[C@@H](C(=O)N[C@@H]2C(=O)N3[C@@H]2SC(C)(C)[C@@H]3C(=O)O)c2ccccc2)C(=O)C1=O [PIPERACILLIN] | ≥ 512 | > 512

tested on: Campylobacter jejuni; assay: Antibacterial activity against bla gene-positive and nitrocefin reaction-positive beta-lactamase harboring Campylobacter jejuni isolate P286 by NCCLS agar doubling dilution method; format: functional; method in brief: as §3

Row | Compound | MIC [µg/mL]
19 | CCN1CCN(C(=O)N[C@@H](C(=O)N[C@@H]2C(=O)N3[C@@H]2SC(C)(C)[C@@H]3C(=O)O)c2ccccc2)C(=O)C1=O [PIPERACILLIN] | > 256

tested on: Campylobacter jejuni; assay: Antibacterial activity against bla gene-positive and nitrocefin reaction-positive beta-lactamase harboring Campylobacter jejuni isolate P305 by NCCLS agar doubling dilution method; format: functional; method in brief: as §3

Row | Compound | MIC [µg/mL]
20 | CCN1CCN(C(=O)N[C@@H](C(=O)N[C@@H]2C(=O)N3[C@@H]2SC(C)(C)[C@@H]3C(=O)O)c2ccccc2)C(=O)C1=O [PIPERACILLIN] | > 256

tested on: Campylobacter jejuni; assay: Antibacterial activity against bla gene-positive and nitrocefin reaction-positive beta-lactamase harboring Campylobacter jejuni isolate P285 by NCCLS agar doubling dilution method; format: functional; method in brief: as §3

Row | Compound | MIC [µg/mL]
21 | CCN1CCN(C(=O)N[C@@H](C(=O)N[C@@H]2C(=O)N3[C@@H]2SC(C)(C)[C@@H]3C(=O)O)c2ccccc2)C(=O)C1=O [PIPERACILLIN] | > 256

tested on: Campylobacter jejuni; assay: Antibacterial activity against bla gene-negative and nitrocefin reaction-negative beta-lactamase harboring Campylobacter jejuni isolate P1962 by NCCLS agar doubling dilution method; format: functional; method in brief: as §1

Row | Compound | MIC [µg/mL]
22 | CCN1CCN(C(=O)N[C@@H](C(=O)N[C@@H]2C(=O)N3[C@@H]2SC(C)(C)[C@@H]3C(=O)O)c2ccccc2)C(=O)C1=O [PIPERACILLIN] | > 256

tested on: Campylobacter jejuni; assay: Antibacterial activity against Campylobacter jejuni isolate P338 harboring blaOXA-61::cat gene by NCCLS agar doubling dilution method; format: functional; method in brief: as §2

Row | Compound | MIC [µg/mL]
23 | CCN1CCN(C(=O)N[C@@H](C(=O)N[C@@H]2C(=O)N3[C@@H]2SC(C)(C)[C@@H]3C(=O)O)c2ccccc2)C(=O)C1=O [PIPERACILLIN] | 8 (≈ 15.5 µM)

tested on: Campylobacter jejuni; assay: Antibacterial activity against bla gene-positive and nitrocefin reaction-positive beta-lactamase harboring Campylobacter jejuni isolate P1730 by NCCLS agar doubling dilution method; format: functional; method in brief: as §3

Row | Compound | MIC [µg/mL]
24 | CCN1CCN(C(=O)N[C@@H](C(=O)N[C@@H]2C(=O)N3[C@@H]2SC(C)(C)[C@@H]3C(=O)O)c2ccccc2)C(=O)C1=O [PIPERACILLIN] | > 512

tested on: Campylobacter jejuni; assay: Antibacterial activity against bla gene-negative and nitrocefin reaction-positive beta-lactamase harboring Campylobacter jejuni isolate P843 by NCCLS agar doubling dilution method; format: functional; method in brief: as §1

Row | Compound | MIC [µg/mL]
25 | CCN1CCN(C(=O)N[C@@H](C(=O)N[C@@H]2C(=O)N3[C@@H]2SC(C)(C)[C@@H]3C(=O)O)c2ccccc2)C(=O)C1=O [PIPERACILLIN] | > 256

tested on: Campylobacter jejuni; assay: Antibacterial activity against bla gene-positive and nitrocefin reaction-negative beta-lactamase harboring Campylobacter jejuni isolate P1699 by NCCLS agar doubling dilution method; format: functional; method in brief: as §1

Row | Compound | MIC [µg/mL]
26 | CCN1CCN(C(=O)N[C@@H](C(=O)N[C@@H]2C(=O)N3[C@@H]2SC(C)(C)[C@@H]3C(=O)O)c2ccccc2)C(=O)C1=O [PIPERACILLIN] | 256 (≈ 495 µM)
